This sample holds only a part of the variants without activity.
B1: tRNA (parent)
chain: GUUCCGUUGGCGUAAUGGUAACGCGUCUCCCUCCUAAGGAGAAGACUGCGGGUUCGAGUCCCGUACGGAACG

Variants of: B1
Experiment: yeast fitness relative to wild type (ratio to wild type); higher = fitter; tRNA-Arg(CCU), competitive growth, 37 C, YPD
How it was run: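 A pool of Saccharomyces cerevisiae strains, each with a tRNA-Arg(CCU) gene variant at the native genomic locus, was competed in YPD at 37°C for 24 hours across six parallel replicates. The variants had been chemically synthesised at a 3% per-site mutation rate over 69 sites, and gene amplicons before and after competition were read by 100-nucleotide paired-end sequencing. Darwinian fitness relative to wild type rested on changes in genotype frequencies. Genotypes required ≥ 100 starting reads, and estimates < 0.5 were set to 0.5.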

Variant	yeast fitness
U47C G50A	0.99
C46G G63A A65U	0.721
A45U C49G A65U	0.599
C46G C60G	0.715
C46U A57G C66A	≤ 0.5
U47A C55G G68A	≤ 0.5
C46G G50A	1.04
C46G G50C	0.949
C46G C61A A65C	≤ 0.5
U47C U53C A57C	≤ 0.5
U47G G68U	0.568
A45U G67U A69G	0.536
C46G C62G G67U	0.542
C46U G51A C66U	0.778
G48C A57G A69U	0.562
C46A C49U G63C	0.694
A45U C55U A70C	0.589
C46U G48A G56A	0.848
A45U C62G C66G	≤ 0.5
U47C A69U	1.08
C46G G50C G56A A57U	≤ 0.5

Variant	yeast fitness
U47C G58C A65C	0.614
C46U G56A A70G	0.697
U47C A65U	0.998
U47C C66U	0.963
U47G G51A	0.588
C46G G52C	0.585
C46G G52A	0.843
A45U U54C C66G G67C	≤ 0.5
C46G A57C A69C	≤ 0.5
C46U G50A C66U	0.792
U47G G56A	0.646
G48A G50C	1.07
G48A G56A	1.02
A45U C66U G68A	0.665
C46U G68C	1.02
A45U C49U C61G	0.582
A45U C46G A70U	≤ 0.5
C46U U64A	1.03
C46U U64C	1.01
C46A C61G A69G	0.551
C46A C61G A69C	0.501

Variant	yeast fitness
C46A C49A	0.601
G48A G63C	0.89
C46U G67A	0.986
C46U G67U	0.869
U47C G67A	0.874
C46U A57C	0.638
C46U A57G	0.994
C46A C61U A70C	0.861
C46U C49A C62U	0.555
C46G G58A U59G	≤ 0.5
A45U C49A G52C G56A	≤ 0.5
G48A A65C	0.901
C46A C61G A70U	0.525
U47C C62U	0.944
U47C G58A G67A	0.584
G48A G51C	0.655
C46U C60G A65U	0.557
C46U G51C A70U	0.557
C46U G51C A70C	0.504
U47C G63C	0.769
C46A G63C G67A	0.614

Variant	yeast fitness
U47G C49A	0.68
U47G C49U	0.682
C46U C62G	0.969
A45U G67C	0.738
A45U U53A	0.723
A45U U53G	≤ 0.5
G48A A57U A65U C66A	≤ 0.5
C46U A65G	0.877
U47C G52A G63A	≤ 0.5
C46U C60A A70U	0.585
U47A G48C G51A C61A	≤ 0.5
G48A C49U	0.97
C46G C62U C66U	0.746
G48A C66U A69C	0.719
A45U C46U U47C U64C	0.988
C46A A69G	0.932
C46A A69U	1.1
C46A A69C	0.839
G48A C60A	0.695
G48A C60U	0.847

Source: the RNAGym collection of RNA variant scans (doi:10.1126/science.aae0568)
